According to ChEMBL document CHEMBL5715960, “Epigenetic Co-Deregulation of EZH2/TET1 is a Senescence-Countering, Actionable Vulnerability in Triple-Negative Breast Cancer” (Theranostics, 2019):
Activity calls are given as the source filed them. The rule behind the calls is not given here.

What was measured:
MDA-MB-231 [1] = test: Upregulation of TET1 in human MDA-MB-231 cells at 2 uM for 2 days by immunoblot analysis; format: functional, cell-based; conditions: time 2.0 day
MDA-MB-436 [2] = test: Antiproliferative activity against human MDA-MB-436 cells at 0.5 to 2 uM for 2 days by Guava viacount assay; format: functional, cell-based; conditions: dose 0.5-2 µM, time 2.0 day
Method in brief: (§1)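 Cells plated at 2 × 10^4 (24-well) or 1 × 10^5 (12-well), exposed to a range of GSK343 concentrations for 2 days against DMSO solvent control; cell number and viability read by Guava ViaCount flow cytometry, relative to DMSO. Triplicate; mean ± SD.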

MDA-MB-453 = test: Antiproliferative activity against human MDA-MB-453 cells at 0.5 to 2 uM for 2 days by Guava viacount assay; format: functional, cell-based; conditions: dose 0.5-2 µM, time 2.0 day; method in brief: as §1
SK-BR-3 [3] = test: Cytotoxicity against human SK-BR-3 cells at 0.5 to 2 uM for 2 days by Guava viacount assay; format: toxicity, cell-based; conditions: sk-br-3, 48 h, dose 0.5-2 µM, time 2 day; method in brief: as §1
MCF7 [4] = test: Cytotoxicity against human MCF7 cells at 0.5 to 2 uM for 2 days by Guava viacount assay; format: toxicity, cell-based; conditions: mcf7, 48 h, dose 0.5-2 µM, time 2 day; method in brief: as §1
SK-BR-3 [5] = test: Cytotoxicity against human SK-BR-3 cells assessed as increase in cell death at 10 uM for 2 days by Guava viacount assay; format: toxicity, cell-based; conditions: sk-br-3, 48 h, time 2 day; method in brief: as §1
MCF7 [6] = test: Cytotoxicity against human MCF7 cells assessed as increase in cell death at 10 uM for 2 days by Guava viacount assay; format: toxicity, cell-based; conditions: mcf7, 48 h, time 2 day; method in brief: as §1
MDA-MB-436 [7] = test: Induction of cell cycle arrest in human MDA-MB-436 cells assessed as accumulation of cells at S phase measured at 2 uM by BrdU/PI staining based flow cytometric analysis (reference value: 39.5%); format: functional
MDA-MB-231 [8] = test: Induction of cell cycle arrest in human MDA-MB-231 cells assessed as accumulation of cells at G1 phase measured at 2 uM by BrdU/PI staining based flow cytometric analysis (reference value: 51.5%); format: functional
MDA-MB-231 [9] = test: Antiproliferative activity in human MDA-MB-231 cells assessed as increase in SA-beta-gal positive cells at 2 uM for 5 days by SA-beta-gal staining analysis; format: functional, cell-based; conditions: time 5.0 day
Method in brief: (§2)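 GSK343 2 µM or DMSO for 5 days, then chromogenic SA-β-gal staining and counting of positive cells. Triplicate; mean ± SD.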

BT-474 [10] = test: Antiproliferative activity in human BT-474 cells assessed as increase in SA-beta-gal positive cells at 2 uM for 5 days by SA-beta-gal staining analysis; format: toxicity, cell-based; conditions: bt-474, 120 h, time 5 day; method in brief: as §2
MDA-MB-231 [11] = test: Antiproliferative activity against human MDA-MB-231 cells assessed as downregulation of PCNA by immunoblot analysis; format: functional, cell-based
Method in brief: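 Cells exposed to GSK343 at 2 µM (standard level unless stated otherwise), lysed and immunoblotted; α-tubulin and total H3 as loading controls.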

BT-474 [12] = test: Upregulation of TP53 gene in human BT-474 cells at 2 uM by qRT-PCR analysis; format: functional, cell-based
Method in brief: (§3)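 Relative transcript levels measured by qRT-PCR in cells treated with 2 µM inhibitor, normalised to DMSO-treated control cells. Triplicate experiments unless stated otherwise; mean ± SD reported; unpaired two-tailed Student's t-test at p < 0.05.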

MDA-MB-231 [13] = test: Upregulation of CDKN1A gene in human MDA-MB-231 cells at 2 uM by qRT-PCR analysis; format: functional, cell-based; method in brief: as §3
BT-474 [14] = test: Effect on human BT-474 cells assessed as increase in TET3 transcription by qRT-PCR analysis; format: functional, cell-based
Method in brief: (§4)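 qRT-PCR of TET1, TET2 and TET3 transcripts in breast cancer cells exposed to GSK343 (2 µM unless otherwise indicated), shown relative to DMSO-treated cells. Mean ± SD, triplicate unless stated.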

MCF7 [15] = test: Effect on human MCF7 cells assessed as increase in TET3 transcription by qRT-PCR analysis; format: functional, cell-based; method in brief: as §4
MDA-MB-231 [16] = test: Effect on human MDA-MB-231 cells assessed as increase in global 5hmc level by dot analysis; format: functional, cell-based
Method in brief: (§5)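 Global 5hmC measured by dot blot on genomic DNA from cells given GSK343 or carrying EZH2 knock-down, with DMSO or scrambled shRNA as controls. DNA denatured in 0.1 M NaOH at 99 °C for 5 min, then neutralized with ammonium sulfate pH 7.0. 5 µg spotted, UV-crosslinked, probed with anti-5hmC for 1 h at room temperature, ECL detection, dot intensity quantified. Mean ± SD.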

MCF7 [17] = test: Effect on human MCF7 cells assessed as increase in global 5hmc level by dot analysis; format: functional, cell-based; method in brief: as §5
MDA-MB-436 [18] = test: Upregulation of TET1 in human MDA-MB-436 cells at 2 uM for 2 days by immunoblot analysis; format: functional, cell-based; conditions: time 2.0 day
MDA-MB-436 [19] = test: Effect on […] in human MDA-MB-436 cells assessed as repression in TET1 promoter H3K27me3 by ChiP-qPCR analysis; format: functional, cell-based
Method in brief: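 ChIP-qPCR on MDA-MB-231 and MDA-MB-436 cells exposed to GSK343 or DMSO. Chromatin pulled down with anti-H3K27me3 antibody and amplified with primers specific for the TET1 promoter. Input (no immunoprecipitation) serves as internal control and anti-IgG as negative control. Mean ± SD, triplicate unless stated.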

MDA-MB-231 [20] = test: Antiproliferative activity in human MDA-MB-231 cells expressing vector assessed as increase in SA-beta-gal positive cells by SA-beta-gal staining analysis (reference value: 6.5+/-4%); format: functional
MDA-MB-231 [21] = test: Antiproliferative activity in human MDA-MB-231 cells expressing shTET1 assessed as increase in SA-beta-gal positive cells by SA-beta-gal staining analysis (reference value: 9+/-1.5%); format: functional
MDA-MB-231 [22] = test: Effect on human MDA-MB-231 cells assessed as decrease in H3K27me3 level at 2 uM in presence of adriamycin by immunoblot analysis; format: functional, cell-based
Method in brief: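 Immunoblot of MDA-MB-231 and MCF7 lysates after 0.005 µg/ml adriamycin with or without 2 µM GSK343, or DMSO. α-Tubulin and total H3 used as loading controls.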

MDA-MB-231 [23] = test: […] in human MDA-MB-231 cells xenografted in Crl:NU-Foxn1-nu/nu mouse […] administered at 5 mg/kg, ip in presence of adriamycin treated for 21 days by SA-beta-gal staining analysis; format: functional, organism-based; conditions: time 21.0 day
Method in brief: (§6)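 SA-β-gal staining of xenograft tumors. Twice-weekly intraperitoneal GSK343 5 mg/kg, adriamycin 1 mg/kg, the combination, or DMSO, started at a tumor volume of about 50 mm3 and continued for 21 days.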

MDA-MB-436 [24] = test: In vivo activation of TET1 in Crl:NU-Foxn1-nu/nu mouse xenografted with human MDA-MB-436 cells at 5 mg/kg, ip in presence of adriamycin treated for 21 days; format: functional, organism-based; conditions: time 21.0 day
MDA-MB-436 [25] = test: […] in human MDA-MB-436 cells xenografted in Crl:NU-Foxn1-nu/nu mouse […] administered at 5 mg/kg, ip in presence of adriamycin treated for 21 days by SA-beta-gal staining analysis; format: functional, organism-based; conditions: time 21.0 day; method in brief: as §6
MDA-MB-436 [26] = test: Effect on human MDA-MB-436 cells assessed as increase in TET1 protein level by qRT-PCR analysis

In the case of `CCCc1cc(C)[nH]c(=O)c1CNC(=O)c1cc(-c2ccnc(N3CCN(C)CC3)c2)cc2c1cnn2C(C)C`, the Activity (MDA-MB-231 [1]) is reported as “Active”, the Activity (MDA-MB-436 [2]) is reported as “Active” and the Activity (MDA-MB-453) is reported as “Active”. The Activity (SK-BR-3 [3]) was “Non-Toxic”, the Activity (MCF7 [4]) was “Non-Toxic” and the Activity (SK-BR-3 [5]) was “Non-Toxic”. The Activity (MCF7 [6]) was “Non-Toxic”, the Activity (MDA-MB-436 [7]) was 15.2% and the Activity (MDA-MB-231 [8]) was 76.8%. For the same molecule, the Activity (MDA-MB-231 [9]) was “Active”, the Activity (BT-474 [10]) was “Non-Toxic” and the Activity (MDA-MB-231 [11]) was “Active”. The Activity (BT-474 [12]) was “inactive”, the Activity (MDA-MB-231 [13]) was “Active” and the Activity (BT-474 [14]) was “inactive”. For the same molecule, the Activity (MCF7 [15]) was “inactive”, the Activity (MDA-MB-231 [16]) was “Active” and the Activity (MCF7 [17]) was “inactive”. The Activity (MDA-MB-436 [18]) was “Active”, the Activity (MDA-MB-436 [19]) was “Active” and the Activity (MDA-MB-231 [20]) was 45.6%. For the same molecule, the Activity (MDA-MB-231 [21]) was 12.3%, the Activity (MDA-MB-231 [22]) was “Active” and the Activity (MDA-MB-231 [23]) was “Active”. The Activity (MDA-MB-436 [24]) was “Active”, the Activity (MDA-MB-436 [25]) was “Active” and the Activity (MDA-MB-436 [26]) was “Active”.
